Changes are numbered by the printed parent chain. Numbers in names are those of the source.
B1: MjCobY^G8D (enzyme, Methanocaldococcus jannaschii, UniProt Q58517 1-196, looked up)
chain: MDALIMADGKGTRMGGVEKPLIKLCGRCLIDYVVSPLLKSKVNNIFIATSPNTPKTKEYINSAYKDYKNIVVIDTSGKGYIEDLNECIGYFSEPFLVVSSDLINLKSKIINSIVDYFYCIKAKTPDVEALAVMIPKEKYPNPSIDFNGLVPAGINVVSPKHGYQKEEIMVIDELIFNINTKDDLKLAEMLLKKDGL
B2: MjCobY R13A (enzyme, Methanocaldococcus jannaschii, UniProt Q58517 1-196, looked up)
chain: B1 chain with D8G, R13A
B3: MjCobY E18D (enzyme, Methanocaldococcus jannaschii, UniProt Q58517 1-196, looked up)
chain: B1 chain with D8G, E18D
B4: MjCobY K19A (enzyme, Methanocaldococcus jannaschii, UniProt Q58517 1-196, looked up)
chain: B1 chain with D8G, K19A
B5: MjCobY P20A (enzyme, Methanocaldococcus jannaschii, UniProt Q58517 1-196, looked up)
chain: B1 chain with D8G, P20A
B6: MjCobY T53S (enzyme, Methanocaldococcus jannaschii, UniProt Q58517 1-196, looked up)
chain: B1 chain with D8G, T53S
B7: MjCobY P54A (enzyme, Methanocaldococcus jannaschii, UniProt Q58517 1-196, looked up)
chain: B1 chain with D8G, P54A
B8: MjCobY Y80F (enzyme, Methanocaldococcus jannaschii, UniProt Q58517 1-196, looked up)
chain: B1 chain with D8G, Y80F
B9: MjCobY D83G (enzyme, Methanocaldococcus jannaschii, UniProt Q58517 1-196, looked up)
chain: B1 chain with D8G, D83G
B10: MjCobY P94A (enzyme, Methanocaldococcus jannaschii, UniProt Q58517 1-196, looked up)
chain: B1 chain with D8G, P94A
B11: MjCobY D101G (enzyme, Methanocaldococcus jannaschii, UniProt Q58517 1-196, looked up)
chain: B1 chain with D8G, D101G
B12: MjCobY^G153D (enzyme, Methanocaldococcus jannaschii)
chain: B1 chain with D8G, G153D

Molecular target: the molecule itself
Experiment: SEC

How did the “percent dimer (Monomer:Dimer Ratio)” value turn out when B1 was run?
Its value is 67%.

And the “percent monomer (Monomer:Dimer Ratio)” value?
Its value is 33%.

For B2, which “percent dimer (Monomer:Dimer Ratio)” value is on record?
Its value is 86%.

What about the “percent monomer (Monomer:Dimer Ratio)” value of the same molecule?
Its value is 14%.

What does the source list for B3?
percent dimer (Monomer:Dimer Ratio): 60%; percent monomer (Monomer:Dimer Ratio): 40%

What does the source list for B4?
percent dimer (Monomer:Dimer Ratio): 64%; percent monomer (Monomer:Dimer Ratio): 36%

B5 was tested. Which “percent dimer (Monomer:Dimer Ratio)” value did it give?
Its value is 37%.

What about the “percent monomer (Monomer:Dimer Ratio)” value of the same molecule?
Its value is 63%.

B6 was tested. Which “percent dimer (Monomer:Dimer Ratio)” value did it give?
The value was 24%.

And the “percent monomer (Monomer:Dimer Ratio)” value?
Its value is 76%.

B7 was tested. Which “percent dimer (Monomer:Dimer Ratio)” value did it give?
Its value is 50%.

What about the “percent monomer (Monomer:Dimer Ratio)” value of the same molecule?
The value was 50%.

B8 was tested. Which “percent dimer (Monomer:Dimer Ratio)” value did it give?
Its value is 26%.

What about the “percent monomer (Monomer:Dimer Ratio)” value of the same molecule?
The value was 74%.

Which results are given for B9?
percent dimer (Monomer:Dimer Ratio): 18%; percent monomer (Monomer:Dimer Ratio): 82%

B10 was tested. Which “percent dimer (Monomer:Dimer Ratio)” value did it give?
The value was 48%.

What about the “percent monomer (Monomer:Dimer Ratio)” value of the same molecule?
Its value is 52%.

What does the source list for B11?
percent dimer (Monomer:Dimer Ratio): 66%; percent monomer (Monomer:Dimer Ratio): 34%

What does the source list for B12?
percent dimer (Monomer:Dimer Ratio): 46%; percent monomer (Monomer:Dimer Ratio): 54%

molecular target: T1, MjCobY (Methanocaldococcus jannaschii, UniProt Q58517, G153D); experiment: isothermal titration calorimetry; format: binding
T1 sequence (Q58517 1-196 G153D): B1 chain with D8G, G153D
Procedure, shortened: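 Recombinant G153D variant purified by heat step (75°C, 15 min), ammonium sulfate, hydrophobic interaction, anion exchange and size-exclusion chromatography; dialysed at 4 °C against Tris-HCl 50 mM pH 8.0, NaCl 50 mM, MgCl2 10 mM, TCEP 4 mM. GTP in spent dialysate; 1 mM stock titrated by 27 injections into 18 µM protein dimers at 27 °C.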

Which Kd does the source give for Nc1nc2c(ncn2[C@@H]2O[C@H](COP(=O)(O)OP(=O)(O)OP(=O)(O)O)[C@@H](O)[C@H]2O)c(=O)[nH]1 [GTP] here?
The Kd was 400 ± 40 nM.

From paper PMC3125946 (Biochemistry, 2011)
